Results pooled from the literature.
Compare with care: the assays were run in different laboratories.
Cell line: MCF7
Observed: cell growth or viability

`COc1cccc(-c2nc3ccccc3[nH]2)c1` has an IC50 of 51.4 µM (MTT; 48 h).
With `COc1ccc(C(=O)/C=C/c2cc3c(cc2Br)OCO3)cc1S(N)(=O)=O` the inhibition was 102% (SRB; 10 µM).
The EC50 of `C[C@@H](NC(=O)[C@H](CCCCNC(=O)C(F)(F)F)NS(C)(=O)=O)C(=O)N[C@@H](CCCNC(=N)N)C(N)=O` is reported as 47.6 to 62.8 µM (MTT; 72 h).
`COc1ccc(Cc2nc(/N=C3\NC(=O)N(C)C3=O)n(C)c2Cc2ccc(O)cc2)cc1` gave an EC50 of 5.9 µM.
The inhibition of `COc1cc(CNC(=O)C[C@H](C)CCC=C(C)C)ccc1OCc1cn(-c2ccc(Cl)cc2)nn1` is reported as 34% (SRB; 10 µM).
For `COc1cc(C(CC(=O)c2ccc(C(C)(C)C)cc2)NCCc2ccc(O)c(O)c2)ccc1O` (stereo not shown), the TGI was 4.24 µM (MTT).
For `COc1ccc(C(=O)/C=C/c2ccc(Cl)c(Cl)c2)cc1S(N)(=O)=O`, the inhibition was 149% (SRB; 10 µM).
`Cc1ccc2nc(-c3ccc(Cl)cc3)n(Cc3ccccc3Cl)c2c1` has an IC50 of 59.8 µM (MTT).
For `COc1ccccc1/C=C/C(=O)c1ccc(OC)c(S(N)(=O)=O)c1`, the GI50 was 2.7 µM (SRB; 48 h).
The TGI of `COc1cccc2c1C(=O)c1c(O)c3c(c(O)c1C2=O)C[C@@](O)(C(=O)CO)C[C@@H]3O[C@H]1C[C@H](N)[C@H](O)[C@H](C)O1` is reported as 0.21 µM (MTT).
For `CCCCCCCC(=O)NCC(=O)OC`, the inhibition was 45% (MTT; 10 µM; 48 h).
`C=CCn1c(-c2ccc([N+](=O)[O-])cc2)nc2ccccc21` gave an IC50 of 34.1 µM (MTT).
With `CC(C)c1cnn2c(NCc3ccccc3)cc(NC[C@H]3CCNC[C@@H]3O)nc12` the inhibition was roughly 50% (0.1 µM; 9 days).
For `Cc1ccc2nc(-c3ccncc3)[nH]c2c1`, the IC50 was 54.6 µM (MTT; 48 h).
For `COc1cc(C(CC(=O)c2ccc(Cl)cc2)NCCc2ccc(O)c(O)c2)ccc1O` (stereo not shown), the TGI was 3.05 µM (MTT).
`COc1ccc(C(=O)/C=C/c2ccc3ccccc3c2)cc1S(N)(=O)=O` gave an inhibition of 175% (SRB; 10 µM).
With `COc1cccc2c1C(=O)c1c(O)c3c(c(O)c1C2=O)C[C@@](O)(C(=O)CO)C[C@@H]3O[C@H]1C[C@H](N)[C@H](O)[C@H](C)O1` the IC50 was 0.06 µM (MTT; 48 h).
With `c1ccc2[nH]c(-c3ccncc3)nc2c1` the IC50 was greater than 100 µM (MTT; 48 h).
For `C[C@]12CC[C@@H]3c4ccc(O)cc4CC[C@H]3[C@@H]1CC[C@@H]2O`, the EC90 was 53.5 µM (ATP luminescence; 72 h).
The EC50 of `CCCCCCCCCCCCNC(=S)NCCCC[C@H](NS(C)(=O)=O)C(=O)N[C@H](C)C(=O)N[C@@H](CCCNC(=N)N)C(=O)N1CCOCC1` is reported as 64.7 to 93.7 µM (MTT; 72 h).
For `C=CCn1c(-c2ccc(OC)c(OC)c2)nc2ccccc21`, the IC50 was 37 µM (MTT).
`COc1cc(C(CC(C)=O)NCCc2ccc(O)c(O)c2)ccc1O` (stereo not shown) has a TGI of 46.2 µM (MTT).
`COc1ccc(C(=O)/C=C/c2ccccc2Cl)cc1S(N)(=O)=O` gave an inhibition of 4% (SRB; 10 µM).
With `CCOc1cc(-c2nc3ccccc3[nH]2)ccc1O` the IC50 was 59.2 µM (MTT; 48 h).
`COc1ccc(C(=O)/C=C/c2ccc3c(c2)OCCO3)cc1S(N)(=O)=O` gave an inhibition of 77% (SRB; 10 µM).
The IC50 of `Cc1ccc2nc(-c3ccc([N+](=O)[O-])cc3)n(Cc3ccc(Cl)cc3)c2c1` is reported as 6.24 µM (MTT).
`CCCCCCCCCCCCNC(=S)NCCCC[C@H](NS(C)(=O)=O)C(=O)N[C@@H](C)C(=O)N[C@@H](CCCNC(=N)N)C(N)=O` gave an EC50 of 63.7 to 84.3 µM (MTT; 72 h).
`COc1ccc(C(=O)/C=C/c2cccc(Cl)c2)cc1S(N)(=O)=O` gave an inhibition of 167% (SRB; 10 µM).
